Assay results as given in ChEMBL document CHEMBL3352492, “Selenorhodamine photosensitizers for photodynamic therapy of P-glycoprotein-expressing cancer cells” (J Med Chem, 2014).
The source made the active and inactive calls. No cut-off for these calls is given here.

Key:
[1] = tested on: Colon 26; assay: Photo-toxicity in mouse Colon 26 cells assessed as reduction in cell surviving fraction at 15 Jcm'-2 of continuous illumination with 360 to 800 nm light incubated for 48 hrs by sulforhodamine B assay; details: Colon 26, 48 h
[2] = Photo-stability assessed as drug degradation exposed to after 230 Jcm'-2 of continuous illumination with 350 to 800 nm light in solutions of 10% CH3OH in pH 7.4 buffer; assay type: physicochemical; details: solution of 10% CH3OH in pH 7.4 buffer, read-out: Drug degradation
[3] = Photo-stability assessed as drug degradation exposed to after 230 Jcm'-2 of continuous illumination with 500 to 800 nm light in solutions of 10% CH3OH in pH 7.4 buffer; assay type: physicochemical; details: solution of 10% CH3OH in pH 7.4 buffer, read-out: Drug degradation
[4] = Lipophilicity, log P of the compound by pH 7.4 at 23 degC by UV-visible spectrophotometry based shake flask method; assay type: physicochemical; details: buffer
Outline: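 Shake-flask method. A saturated n-octanol solution of dye was mixed with an equal volume of PBS, pH 7.4, at 23 °C for 3–5 min, then left 1 h to settle. The concentration in each layer was measured by UV–visible spectrophotometry.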

[5] = tested on: Colon 26; assay: Drug uptake in mouse Colon 26 cells at 0.5 uM in absence of 100 uM verapamil by flow cytometry; assay type: ADME, cell-based; details: colon 26, 0.5 µM
Outline: (§1)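 Colo-26 cells given 0.5 μM dye for 1 h, with or without 100 μM verapamil. Uptake read by flow cytometry as relative fluorescence, excitation 561 nm and emission 710 nm. Error bars are SD.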

[6] = tested on: Colon 26; assay: Photo-toxicity in mouse Colon 26 cells assessed as reduction in cell surviving fraction at 0.5 Jcm'-2 of continuous illumination with 350 to 700 nm light incubated for 48 hrs by sulforhodamine B assay; assay type: functional, cell-based; details: Colon 26, 48 h
Outline: (§2)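 Colo-26 cells were incubated 1 h in the dark with 0.1–0.5 μM […], then irradiated up to 1.0 J cm^-2 with 350–700 nm tungsten–halogen light (3.7–4.1 mW cm^-2). Cells were kept 48 h and survival was measured by sulforhodamine B assay.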

[7] = tested on: Colon 26; assay: Photo-toxicity in mouse Colon 26 cells assessed as reduction in cell surviving fraction at 1 Jcm'-2 of continuous illumination with 350 to 700 nm light incubated for 48 hrs by sulforhodamine B assay; assay type: functional, cell-based; details: Colon 26, 48 h
Outline: as §2

[8] = tested on: Colon 26; assay: Photo-toxicity in mouse Colon 26 cells assessed as reduction in cell surviving fraction at 0.15 uM at 1 Jcm'-2 of continuous illumination with 350 to 700 nm light incubated for 48 hrs by sulforhodamine B assay; assay type: functional, cell-based
[9] = Permeability in MDCK2-MDR1 cells assessed as cell associated fraction by measuring mass fraction extracted from cell monolayer by methanol wash after 1 hr flux in apical to basolateral direction at 5 uM in presence of 4.3 mg/ml BSA and in presence of P-gp inhibitor LSN335984 by mass spectrometry; assay type: ADME, cell-based, Canis lupus familiaris; details: dog, mdck-ii
Outline: (§3)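 MDCKII-MDR1 cells seeded at 50 000 cells cm^-2 on Transwell polycarbonate filters, used on day 6. After a rinse in DPBSH at 37 °C, monolayers were preincubated 30 min in 4.3 mg mL^-1 BSA/DPBSH with or without 5 μM P-gp inhibitor LSN 335984. Then 5 μM dye was added apically and run 1 h AB flux at 37 °C with nutation. Monolayers were rinsed in cold DPBS and extracted 3 min in methanol, and compound was quantified by LC-MS/MS. Cell-associated value is the percentage of added mass recovered.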

[10] = Permeability in MDCK2-MDR1 cells assessed as cell associated fraction by measuring mass fraction extracted from cell monolayer by methanol wash after 1 hr flux in apical to basolateral direction at 5 uM in presence of 4.3 mg/ml BSA and in absence of P-gp inhibitor LSN335984 by mass spectrometry; assay type: ADME, cell-based, Canis lupus familiaris; details: dog, mdck-ii
Outline: as §3

[11] = tested on: Colon 26; assay: Potentiation of doxorubicin-induced cytotoxicity against mouse Colon 26 cells at 0.15 uM incubated in dark for 1 hr by sulforhodamine B assay; assay type: functional, cell-based
Outline: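 Colo-26 cells were plated at 10 000/well and held 24 h. Doxorubicin (0.005–5.0 μM) was applied with or without 0.15 μM selenorhodamine, with Dox-only and dye-only controls, for 1 h in the dark with no irradiation. Medium was replaced, then 48 h at 37 °C, 5% CO₂. Surviving fraction by sulforhodamine B assay (570 nm); six replicates; Student's t-test pairwise.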

[12] = tested on: Colon 26; assay: Photo-toxicity against mouse Colon 26 cells at 0.15 uM incubated in dark for 1 hr then irradiated with light dose of 1 Jcm'-2 of 611 nm laser light measured after 48 hrs by sulforhodamine B assay; assay type: functional, cell-based
Outline: (§4)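 Colo-26 murine colon carcinoma cells were grown in RPMI 1640 with L-glutamine, 10% FBS and 1% penicillin–streptomycin. They were plated at 10 000 cells/well and held 24 h. Selenorhodamine was added at 0.15 μM (final) and cells were kept 1 h in the dark. Cells were then irradiated with a tunable dye laser at λmax ± 2 nm, 3.2 mW cm⁻², to 1 J cm⁻². Medium was replaced, followed by 48 h at 37 °C, 5% CO₂. Viability was read by sulforhodamine B at 570 nm.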

[13] = tested on: Colon 26; assay: Potentiation of 0.5 uM doxorubicin-induced cytotoxicity against mouse Colon 26 cells at 0.15 uM incubated in dark for 1 hr then irradiated with light dose of 1 Jcm'-2 of 611 nm laser light measured after 48 hrs by sulforhodamine B assay; assay type: functional, cell-based
Outline: (§5)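 Colo-26 cells were plated at 10 000/well and held 24 h. Doxorubicin (0.005, 0.05, 0.5, 1.0 or 5.0 μM) was added with 0.15 μM selenorhodamine, both diluted in RPMI from stocks, with Dox-only and dye-only wells. After 1 h in the dark, cells were laser-irradiated at λmax ± 2 nm, 3.2 mW cm⁻², 1 J cm⁻². Fresh medium, then 48 h at 37 °C, 5% CO₂. Surviving fraction by SRB absorbance at 570 nm; six replicates.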

[14] = tested on: Colon 26; assay: Potentiation of 1 uM doxorubicin-induced cytotoxicity against mouse Colon 26 cells assessed as cell surviving fraction at 0.15 uM incubated in dark for 1 hr then irradiated with light dose of 1 Jcm'-2 of 611 nm laser light measured after 48 hrs by sulforhodamine B assay; assay type: functional
Outline: as §5

[15] = tested on: Colon 26; assay: Drug uptake in mouse Colon 26 cells at 0.5 uM in presence of 100 uM verapamil by flow cytometry; assay type: ADME, cell-based; details: colon 26, 0.5 µM
Outline: as §1

[16] = tested on: Colon 26; assay: Dark toxicity in mouse Colon 26 cells assessed as cell surviving fraction at 0.1 to 0.5 uM incubated for 1 hr by sulforhodamine B assay; assay type: cell-based; details: colon 26, 1 h
Outline: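 Colo-26 murine colon carcinoma cells, 10 000 per well, grown 24 h in RPMI 1640 with 10% FBS. Dye at 0.1–0.5 μM for 1 h in the dark, then fresh medium and 48 h at 37 °C, 5% CO2. Viability by sulforhodamine B, absorbance at 570 nm, reported as surviving fraction.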

[17] = tested on: Colon 26; assay: Photo-toxicity in mouse Colon 26 cells assessed as reduction in cell surviving fraction at =< 0.5 uM and up to 1 Jcm'-2 of continuous illumination with 350 to 700 nm light incubated for 48 hrs by sulforhodamine B assay; assay type: functional, cell-based
Outline: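 Colo-26 cells, 10 000 per well, grown 24 h in RPMI 1640 with 10% FBS. Dye at ≤0.5 μM for 1 h in the dark. Irradiated up to 1.0 J cm^-2 with 350–700 nm tungsten–halogen light at 3.7–4.1 mW cm^-2, then 48 h at 37 °C. Survival by sulforhodamine B at 570 nm.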

[18] = Selectivity index, ratio of LD50 dark toxicity against mouse Colon 26 cells to EC50 for Photo-toxicity against mouse Colon 26 cells 1 Jcm'-2 of continuous illumination with 350 to 700 nm light; assay type: cell-based; details: read-out: Ratio LD50/EC50
[19] = tested on: Colon 26; assay: Photo-toxicity in mouse Colon 26 cells assessed as reduction in cell surviving fraction at 0.15 uM at >5 Jcm'-2 of continuous illumination with 350 to 700 nm light incubated for 48 hrs by sulforhodamine B assay; assay type: functional, cell-based
[20] = tested on: Colon 26; assay: Photo-toxicity against mouse Colon 26 cells at 0.15 uM incubated in dark for 1 hr then irradiated with light dose of 1 Jcm'-2 of 613 nm laser light measured after 48 hrs by sulforhodamine B assay; assay type: functional, cell-based
Outline: as §4

[21] = tested on: Colon 26; assay: Potentiation of doxorubicin-induced cytotoxicity against mouse Colon 26 cells at 0.15 uM incubated in dark for 1 hr then irradiated with light dose of 1 Jcm'-2 of 613 nm laser light measured after 48 hrs by sulforhodamine B assay; assay type: functional, cell-based
Outline: as §5

SMILES	logD [4]	Drug uptake [5]	EC50 [6] [µM]	EC50 [7] [µM]	Activity [11]	Activity [16]	Activity [17]	fold change (FC) [15]	further results
CN(C)c1ccc(-c2cc(-c3ccc(N)cc3)[s+]c(-c3ccc(N)cc3)c2)cc1	–	–	–	–	–	–	–	–	EC50 [1]: 0.07 µM
CN1CCC(C)(C)c2cc3c(-c4ccc(C(=S)N5CCCCC5)s4)c4ccc(=[N+](C)C)cc-4[se]c3cc21.[Cl-]	1.61	Active	0.22	0.14	inactive	–	–	–	degraded [2]: 50%; degraded [3]: 50%; Activity [8]: Active; Activity [9]: 55%; Activity [10]: 45%; Activity [12]: Active; Activity [13]: Active; Activity [14]: <=0.2
CN1CCC(C)(C)c2cc3c(-c4ccc(C(=S)N5CCCCC5)s4)c4ccc(=[N+](C)C)cc-4sc3cc21.F[P-](F)(F)(F)(F)F	–	Active	–	–	–	> 0.95	inactive	–	Drug uptake [15]: Not Active
CN1CCC(C)(C)c2cc3c(-c4ccc(C(=O)N5CCCCC5)s4)c4ccc(=[N+](C)C)cc-4sc3cc21.F[P-](F)(F)(F)(F)F	–	–	–	–	–	> 0.95	inactive	–	–
CCN(CC)C(=O)c1ccc(-c2c3ccc(=[N+](C)C)cc-3sc3cc4c(cc23)C(C)(C)CCN4C)s1.F[P-](F)(F)(F)(F)F	–	–	–	–	–	> 0.95	inactive	7	–
CCN(CC)C(=O)c1ccc(-c2c3ccc(=[N+](C)C)cc-3[se]c3cc4c(cc23)C(C)(C)CCN4C)s1.[Cl-]	2.26	–	0.31	0.3	inactive	–	–	5	selectivity ratio [18]: 26; Activity [19]: Active; Activity [20]: inactive; Activity [21]: inactive
CCN(CC)C(=S)c1ccc(-c2c3ccc(=[N+](C)C)cc-3[se]c3cc4c(cc23)C(C)(C)CCN4C)s1.[Cl-]	2.41	Active	0.2	0.17	inactive	–	–	1.3	degraded [2]: 50%; degraded [3]: 50%; selectivity ratio [18]: 56; Activity [8]: Active; Activity [12]: Active; Activity [13]: Active; Activity [14]: <=0.2
CCN(CC)C(=S)c1ccc(-c2c3ccc(=[N+](C)C)cc-3sc3cc4c(cc23)C(C)(C)CCN4C)s1.F[P-](F)(F)(F)(F)F	–	Active	–	–	–	> 0.95	inactive	1.3	–
CN1CCC(C)(C)c2cc3c(-c4ccc(C(=O)N5CCCCC5)s4)c4ccc(=[N+](C)C)cc-4[se]c3cc21.[Cl-]	2.23	–	> 0.5	0.41	inactive	–	–	–	Activity [9]: 39%; Activity [10]: 16%; Activity [20]: inactive; Activity [21]: inactive
